Experimental data: ChEMBL document CHEMBL1146497, “Antifouling activity of brominated cyclopeptides from the marine sponge Geodia barretti” (J Nat Prod, 2004)
Active and inactive are the calls of the source. The rule behind the calls is not given here.

Experiments:
Type in all cases: functional, organism-based
[1] = system: Amphibalanus improvisus; experiment: Antifouling activity against Balanus improvisus […] assessed as inhibition of cyprid larval settlement
How it was run: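 Competent B. improvisus cyprids (20 ± 2 per dish) were exposed in 10 mL filtered seawater (0.2 µm), with four replicates and filtered-seawater controls. Test substances were dissolved in milliQ water and diluted into seawater as three tenfold concentration steps. Settled, living-unsettled and dead cyprids were scored as percentages.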

[2] = system: Amphibalanus improvisus; experiment: Antifouling activity against Balanus improvisus […] assessed as inhibition of cyprid larval settlement at 0.1 to 10 uM after 3 to 4 days relative to control
How it was run: (§1)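 Competent Balanus improvisus cyprids (20 ± 2 per dish) in 10 mL filtered seawater (0.2 µm) containing test substance, dissolved first in milliQ water. Four replicate dishes per concentration, with filtered-seawater dishes as controls. Settled, living unsettled and dead cyprids were scored as percentages.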

[3] = system: Amphibalanus improvisus; experiment: Antifouling activity against Balanus improvisus […] assessed as inhibition of cyprid larval settlement at 1.9 uM after 3 to 4 days relative to control; how it was run: as §1

N=C(N)NCCCC1NC(=O)C(Cc2c[nH]c3cc(Br)ccc23)NC1=O.O=C(O)C(F)(F)F (stereo unspecified)
LC50 [1]: 4 µg/mL | Activity [2]: Active

NC(Cc1c[nH]c2cc(Br)ccc12)C(=O)O (racemic)
Activity [2]: inactive

NC(Cc1c[nH]c2cc(F)ccc12)C(=O)O (racemic)
Activity [2]: inactive

N=C(N)NCCC[C@@H]1NC(=O)/C(=C/c2c[nH]c3cc(Br)ccc23)NC1=O.O=C(O)C(F)(F)F
Activity [3]: Active | LC50 [1]: 0.4 µg/mL | Activity [2]: Active

N[C@@H](Cc1c[nH]c2ccccc12)C(=O)O
Activity [2]: inactive

tributyltin-oxide
LC50 [1]: 0.09 µg/mL

N=C(N)NCCC[C@H](N)C(=O)O
Activity [2]: inactive

NC(Cc1c[nH]c2ccc(Br)cc12)C(=O)O (racemic)
Activity [2]: inactive
